Measurements published in ChEMBL document CHEMBL1147654, “Synthesis and pharmacological evaluation of novel 9- and 10-substituted cytisine derivatives. Nicotinic ligands of enhanced subtype selectivity” (J Med Chem, 2006).

Key:
[1] = Selectivity for rat alpha-4-beta-2 nACHR over alpha3beta4 nACHR expressed in human HEK293 cells; format: cell-based
In short: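 Ki ratio (α3β4/α4β2), taken from competition binding Ki values measured on membrane homogenates of stably transfected cells expressing the respective nAChR subtypes.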

[2] = target: T1, Neuronal acetylcholine receptor; alpha4/beta2 (Rattus norvegicus) (UniProt P09483+P12390); assay: Inhibition of nicotine-stimulated response at rat alpha-4-beta-2 nACHR at 100 uM; format: functional
[3] = target: T2, Neuronal acetylcholine receptor; alpha4/beta2 (Rattus norvegicus, UniProt P09483+P12390); assay: Displacement of [3H]epibatidine from rat forebrain alpha4beta2 nACHR
In short: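 Competition binding was run on rat forebrain membrane homogenates.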

[4] = target: T1, Neuronal acetylcholine receptor; alpha4/beta2 (Rattus norvegicus); assay: Efficacy at rat alpha4beta2 nACHR by rubidium efflux assay; format: functional
[5] = target: Neuronal acetylcholine receptor; alpha3/beta4 (Rattus norvegicus) (UniProt P04757+P12392); assay: Efficacy at rat alpha3beta4 nACHR expressed in human HEK293 cells by rubidium efflux assay relative to nicotine; format: functional, cell-based
In short: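 Agonist-stimulated 86Rb+ efflux in KXα3β4R2 cells stably expressing rat α3β4 nAChRs. Mean ± standard error of three independent experiments, each in quadruplicate.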

[6] = target: T3, Neuronal acetylcholine receptor; alpha4/beta4 (Rattus norvegicus, UniProt P09483+P12392); assay: Displacement of [3H]epibatidine from rat alpha-4-beta-4 nACHR expressed in human HEK293 cells; format: cell-based
In short: (§1)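 Competition binding in membrane homogenates of stably transfected cells expressing each nAChR subtype, with Ki values derived from displacement.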

[7] = target: T4, Neuronal acetylcholine receptor; alpha2/beta4 (Rattus norvegicus, UniProt P12389+P12392); assay: Displacement of [3H]epibatidine from rat alpha-2-beta-4 nACHR expressed in human HEK293 cells; format: cell-based; in short: as §1
[8] = target: T5, Neuronal acetylcholine receptor; alpha3/beta4 (Rattus norvegicus, UniProt P04757+P12392); assay: Displacement of [3H]epibatidine from rat alpha3beta4 nACHR expressed in human HEK293 cells; format: cell-based; in short: as §1
[9] = target: T6, Neuronal acetylcholine receptor; alpha2/beta2 (Rattus norvegicus, UniProt P12389+P12390); assay: Displacement of [3H]epibatidine from rat alpha-2-beta-2 nACHR expressed in human HEK293 cells; format: cell-based; in short: as §1
[10] = target: T3, Neuronal acetylcholine receptor; alpha4/beta4; assay: Displacement of [3H]epibatidine from rat alpha-4-beta-4 nACHR expressed in human HEK293 cells at 10 uM; format: cell-based
[11] = target: T5, Neuronal acetylcholine receptor; alpha3/beta4; assay: Displacement of [3H]epibatidine from rat alpha-3-beta-4 nACHR expressed in human HEK293 cells at 10 uM; format: cell-based
[12] = Displacement of [3H]epibatidine from rat […] nACHR expressed in human HEK293 cells at 10 uM; format: cell-based
[13] = target: T2, Neuronal acetylcholine receptor; alpha4/beta2; assay: Displacement of [3H]epibatidine from rat alpha-4-beta-2 nACHR expressed in human HEK293 cells at 10 uM; format: cell-based
[14] = target: T4, Neuronal acetylcholine receptor; alpha2/beta4; assay: Displacement of [3H]epibatidine from rat alpha-2-beta-4 nACHR expressed in human HEK293 cells at 10 uM; format: cell-based
[15] = target: T6, Neuronal acetylcholine receptor; alpha2/beta2; assay: Displacement of [3H]epibatidine from rat alpha2beta2 nACHR expressed in human HEK293 cells at 10 uM; format: cell-based
[16] = target: Neuronal acetylcholine receptor; alpha3/beta2 (Rattus norvegicus, UniProt P04757+P12390); assay: Displacement of [3H]epibatidine from rat alpha-3-beta-2 nACHR expressed in human HEK293 cells at 10 uM; format: cell-based
Sequence of Neuronal acetylcholine receptor; alpha3/beta2 (P04757 whole entry): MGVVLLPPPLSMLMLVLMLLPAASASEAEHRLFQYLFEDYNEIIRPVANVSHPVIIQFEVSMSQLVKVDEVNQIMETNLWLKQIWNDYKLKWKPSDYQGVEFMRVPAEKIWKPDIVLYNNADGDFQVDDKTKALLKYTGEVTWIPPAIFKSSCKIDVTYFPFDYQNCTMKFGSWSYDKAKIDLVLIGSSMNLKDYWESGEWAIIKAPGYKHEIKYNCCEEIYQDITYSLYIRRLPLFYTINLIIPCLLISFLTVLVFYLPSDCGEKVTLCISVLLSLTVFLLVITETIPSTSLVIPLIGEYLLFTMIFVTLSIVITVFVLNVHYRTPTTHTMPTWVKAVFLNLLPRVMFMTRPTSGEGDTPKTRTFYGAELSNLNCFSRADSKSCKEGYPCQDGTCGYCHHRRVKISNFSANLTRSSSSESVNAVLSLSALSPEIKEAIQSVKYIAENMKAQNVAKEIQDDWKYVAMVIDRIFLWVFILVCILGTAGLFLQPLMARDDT
Sequence of Neuronal acetylcholine receptor; alpha3/beta2 (P12390 whole entry): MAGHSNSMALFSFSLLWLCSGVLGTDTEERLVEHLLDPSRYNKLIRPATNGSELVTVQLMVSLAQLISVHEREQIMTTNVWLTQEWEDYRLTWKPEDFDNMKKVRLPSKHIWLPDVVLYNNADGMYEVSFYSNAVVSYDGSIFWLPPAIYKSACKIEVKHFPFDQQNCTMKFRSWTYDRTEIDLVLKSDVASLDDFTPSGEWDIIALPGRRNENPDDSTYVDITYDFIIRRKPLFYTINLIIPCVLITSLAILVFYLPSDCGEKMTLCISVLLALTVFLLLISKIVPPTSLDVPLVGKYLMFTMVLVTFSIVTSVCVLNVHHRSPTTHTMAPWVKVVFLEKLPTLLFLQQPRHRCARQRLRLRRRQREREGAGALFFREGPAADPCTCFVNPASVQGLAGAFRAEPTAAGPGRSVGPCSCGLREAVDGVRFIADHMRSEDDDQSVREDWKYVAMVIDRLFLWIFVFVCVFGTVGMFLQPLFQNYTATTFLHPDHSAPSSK

T2 sequence (P09483 whole entry): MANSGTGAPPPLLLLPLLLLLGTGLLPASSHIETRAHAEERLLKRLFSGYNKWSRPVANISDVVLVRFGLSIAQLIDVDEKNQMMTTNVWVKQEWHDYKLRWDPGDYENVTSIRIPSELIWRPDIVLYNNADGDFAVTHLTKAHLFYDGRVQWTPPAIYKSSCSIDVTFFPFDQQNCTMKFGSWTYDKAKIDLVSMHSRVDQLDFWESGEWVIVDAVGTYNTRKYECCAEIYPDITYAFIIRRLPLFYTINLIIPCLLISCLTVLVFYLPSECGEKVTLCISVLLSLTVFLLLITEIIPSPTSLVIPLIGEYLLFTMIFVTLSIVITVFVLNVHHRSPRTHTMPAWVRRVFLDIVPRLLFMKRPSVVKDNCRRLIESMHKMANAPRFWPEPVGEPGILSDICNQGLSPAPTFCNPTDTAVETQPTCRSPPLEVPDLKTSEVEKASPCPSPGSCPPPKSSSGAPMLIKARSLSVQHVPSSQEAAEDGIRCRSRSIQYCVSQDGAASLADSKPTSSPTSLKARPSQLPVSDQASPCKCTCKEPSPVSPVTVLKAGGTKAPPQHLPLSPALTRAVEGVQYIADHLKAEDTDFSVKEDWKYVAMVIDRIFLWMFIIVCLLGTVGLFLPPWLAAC
T2 sequence (P12390 whole entry): as the sequence (P12390 whole entry) above
T3 sequence (P09483 whole entry): as the sequence (P09483 whole entry) above
T3 sequence (P12392 whole entry): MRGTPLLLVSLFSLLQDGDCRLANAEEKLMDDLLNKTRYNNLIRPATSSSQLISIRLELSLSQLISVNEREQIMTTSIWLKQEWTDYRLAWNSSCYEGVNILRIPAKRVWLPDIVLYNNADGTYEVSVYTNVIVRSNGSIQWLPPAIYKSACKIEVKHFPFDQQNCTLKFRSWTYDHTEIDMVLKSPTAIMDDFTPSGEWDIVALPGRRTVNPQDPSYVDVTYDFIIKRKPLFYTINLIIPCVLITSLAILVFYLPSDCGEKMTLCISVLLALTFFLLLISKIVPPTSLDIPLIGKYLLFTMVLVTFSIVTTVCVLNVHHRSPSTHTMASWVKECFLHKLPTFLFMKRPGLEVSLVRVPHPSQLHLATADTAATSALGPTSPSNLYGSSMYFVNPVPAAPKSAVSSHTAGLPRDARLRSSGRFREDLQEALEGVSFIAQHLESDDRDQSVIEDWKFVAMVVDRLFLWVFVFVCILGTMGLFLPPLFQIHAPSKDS
T4 sequence (P12389 whole entry): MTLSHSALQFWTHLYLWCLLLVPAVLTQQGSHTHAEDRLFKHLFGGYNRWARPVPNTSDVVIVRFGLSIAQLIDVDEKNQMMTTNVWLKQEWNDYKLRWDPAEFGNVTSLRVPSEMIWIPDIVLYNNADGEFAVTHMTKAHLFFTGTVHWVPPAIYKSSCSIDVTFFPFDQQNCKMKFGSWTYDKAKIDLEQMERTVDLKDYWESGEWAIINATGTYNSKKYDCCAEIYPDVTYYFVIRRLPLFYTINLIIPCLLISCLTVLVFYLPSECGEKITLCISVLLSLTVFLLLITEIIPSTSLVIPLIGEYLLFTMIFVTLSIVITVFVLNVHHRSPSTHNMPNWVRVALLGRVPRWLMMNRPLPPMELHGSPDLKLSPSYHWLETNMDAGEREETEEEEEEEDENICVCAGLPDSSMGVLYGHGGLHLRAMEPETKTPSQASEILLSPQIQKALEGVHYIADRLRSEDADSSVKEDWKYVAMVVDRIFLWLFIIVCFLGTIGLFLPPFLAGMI
T4 sequence (P12392 whole entry): as the sequence (P12392 whole entry) above
T6 sequence (P12389 whole entry): as the sequence (P12389 whole entry) above
T6 sequence (P12390 whole entry): as the sequence (P12390 whole entry) above
T5 sequence (P04757 whole entry): as the sequence (P04757 whole entry) above
T5 sequence (P12392 whole entry): as the sequence (P12392 whole entry) above

| SMILES | Ratio [1] | Ki [10] [µM] | Ki [11] [µM] | Ki [12] [µM] | Ki [13] [µM] | Ki [14] [µM] | Ki [16] [µM] | also measured |
| --- | --- | --- | --- | --- | --- | --- | --- | --- |
| COC(=O)[C@H]1C2CNCC(C2)c2cccc(=O)n21 (single isomer, unassigned) | 13 | – | – | – | – | – | – | – |
| O=c1cc(CO)cc2n1CC1CNCC2C1 (racemic) | 909 | – | – | – | – | – | – | inhibition [2]: > 50%; Ki [3]: 0.038 µM |
| CN1CCC[C@H]1c1cccnc1 | – | – | – | – | – | – | – | Emax [4]: 100%; Emax [5]: 100% |
| O=c1cccc2n1C[C@@H]1CNC[C@H]2C1 [CYTISINICLINE] | 144 | – | – | – | – | – | – | Ki [6]: 0.0021 µM; Ki [7]: 0.00541 µM; Ki [8]: 0.217 µM; Ki [3]: 0.00192 µM; Ki [9]: 0.00107 µM |
| O=c1ccccn1CC1CCCNC1 (centres undefined) | – | 5.55 | 535 | 253 | 1.78 | 159 | 18.7 | Ki [15]: 4.63 µM |
| Cc1ccc(-c2ccc3n(c2=O)CC2CNCC3C2)s1 (single isomer, unassigned) | 59 | – | – | – | – | – | – | – |
| O=c1ccccn1CC1CCCN(Cc2ccccc2)C1 (centres undefined) | – | 1.4 | 83 | 54 | 0.54 | 91 | 4.3 | Ki [15]: 100 µM |
| CCCCc1ccc(-c2ccc3n(c2=O)CC2CNCC3C2)cc1 (single isomer, unassigned) | 17 | – | – | – | – | – | – | – |
| O=c1c(-c2ccc(F)cc2)ccc2n1CC1CNCC2C1 (single isomer, unassigned) | 157 | – | – | – | – | – | – | – |
| CCC(=O)[C@H]1C2CNCC(C2)c2cccc(=O)n21 (single isomer, unassigned) | 18 | – | – | – | – | – | – | – |
| O=c1ccccn1CC1CCN(Cc2ccccc2)CC1 | – | 4.5 | 620 | 470 | 1.3 | 440 | 7.3 | Ki [15]: 26 µM |
| Cc1cc2n(c(=O)c1)CC1CNCC2C1 (racemic) | 3530 | – | – | – | – | – | – | inhibition [2]: > 50%; Ki [3]: 0.02 µM |
| O=c1ccccn1CC1CCNCC1 | – | 5.4 | 750 | 87 | 1.6 | 80 | 12 | – |
| C=Cc1ccc2n(c1=O)CC1CNCC2C1 (single isomer, unassigned) | – | – | – | – | – | – | – | Emax [4]: 22% |
| CN1CCCC(Cn2ccccc2=O)C1 (centres undefined) | – | 2.6 | 160 | 76 | 0.98 | 180 | 6 | Ki [15]: 19 µM |
